Drawing on ChEMBL document CHEMBL3616447, “Identification of novel PARP-1 inhibitors: Drug design, synthesis and biological evaluation” (Bioorg Med Chem Lett, 2015), this text covers IC50 and CC50 for 12 compounds.

pIC50: −log10 of the molar value.

Experiment [1] concerns the target Poly [ADP-ribose] polymerase 1 (Homo sapiens, UniProt P09874). Kind of experiment: Inhibition of PARP1 (unknown origin).
The nature of experiment [2]: Anticancer activity against human BRCA1-deficient MDA-MB-436 cells after 96 hrs by MTT assay. The class given is functional. As to conditions: MDA-MB-436, 96 h. The method in brief:
(§1)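 Human breast cancer lines: MCF-7 (wild type) and MDA-MB-436 (naturally carrying BRCA1 mutations, BRCA1-deficient). Cytotoxicity reported as CC50 in μM.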
On the technique in general: Formazan colour is commonly taken as a measure of viable cells.

Experiment [3] concerns MCF7. Put plainly: Anticancer activity against human MCF7 cells after 96 hrs by MTT assay. Type of experiment: functional. The note with it: MCF7, 96 h. The gist of the method:
as §1

Sequence of Poly [ADP-ribose] polymerase 1 (P09874 whole entry): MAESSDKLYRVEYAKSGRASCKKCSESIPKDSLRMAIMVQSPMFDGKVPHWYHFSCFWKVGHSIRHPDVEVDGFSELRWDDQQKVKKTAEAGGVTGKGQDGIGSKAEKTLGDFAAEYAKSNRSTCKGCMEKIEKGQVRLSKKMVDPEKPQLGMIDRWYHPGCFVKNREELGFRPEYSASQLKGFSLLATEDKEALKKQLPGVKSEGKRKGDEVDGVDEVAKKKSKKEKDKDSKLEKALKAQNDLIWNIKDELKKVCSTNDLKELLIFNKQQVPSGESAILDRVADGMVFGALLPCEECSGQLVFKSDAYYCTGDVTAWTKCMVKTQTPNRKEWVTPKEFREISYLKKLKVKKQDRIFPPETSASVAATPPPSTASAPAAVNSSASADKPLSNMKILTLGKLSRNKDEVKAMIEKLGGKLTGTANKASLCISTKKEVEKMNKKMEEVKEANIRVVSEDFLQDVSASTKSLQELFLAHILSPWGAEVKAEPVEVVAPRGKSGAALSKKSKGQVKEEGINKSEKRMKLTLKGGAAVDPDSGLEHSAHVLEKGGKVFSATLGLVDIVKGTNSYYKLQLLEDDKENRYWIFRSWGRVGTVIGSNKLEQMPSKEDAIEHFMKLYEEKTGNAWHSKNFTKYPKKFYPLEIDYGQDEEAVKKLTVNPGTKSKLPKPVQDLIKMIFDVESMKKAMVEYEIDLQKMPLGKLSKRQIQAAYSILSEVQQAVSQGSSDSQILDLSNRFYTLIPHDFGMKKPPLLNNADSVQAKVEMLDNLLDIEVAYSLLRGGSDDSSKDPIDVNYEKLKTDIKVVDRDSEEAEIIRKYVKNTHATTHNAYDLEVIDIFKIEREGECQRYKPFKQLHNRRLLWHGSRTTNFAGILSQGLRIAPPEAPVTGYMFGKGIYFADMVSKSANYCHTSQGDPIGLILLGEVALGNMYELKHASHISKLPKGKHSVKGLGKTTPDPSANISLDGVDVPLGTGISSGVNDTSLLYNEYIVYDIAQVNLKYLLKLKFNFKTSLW

As a reminder, the pIC50 is the negative decadic logarithm of the IC50, by convention in mol/L. A lower pIC50 goes with a large IC50. The CC50 is the concentration that lowers cell viability or growth by half. The low end stands for harm at low concentration, the high end for better tolerance by the cells. As to `CNCc1ccc(-c2[nH]c3cccc4c3c2C(=O)NNC4=O)cc1`, in experiment [1], the negative-log IC50 (pIC50) is 5.57. Also, the CC50 in experiment [2] came out at 11.3 µM; in experiment [3], 83.1 µM.
For `CCCNCc1ccc(-c2[nH]c3cccc4c3c2C(=O)NNC4=O)cc1`, the CC50 in experiment [3] was 101 µM.
The compound `CC(C)NCc1ccc(-c2[nH]c3cccc4c3c2C(=O)NNC4=O)cc1` had a pIC50 in experiment [1] of 4.95. For the same compound, the CC50 in experiment [2] stood at 55.7 µM; in experiment [3], 40.7 µM.
The like results for `CCCCNCc1ccc(-c2[nH]c3cccc4c3c2C(=O)NNC4=O)cc1` were, in that order, 6.60, 18.9 µM and 18 µM.
The matching figures for `CNCc1ccc(-c2[nH]c3cc(F)cc4c3c2C(=O)NNC4=O)cc1`: 8.18, 56.2 µM and 65.3 µM.
The matching figures for `CCCNCc1ccc(-c2[nH]c3cc(F)cc4c3c2C(=O)NNC4=O)cc1`: 8.46, 5.45 µM and 25.9 µM.
Turning to `CCCCNCc1ccc(-c2[nH]c3cc(F)cc4c3c2C(=O)NNC4=O)cc1`, the pIC50 in experiment [1] is 8.62. The compound also gave a CC50 in experiment [2] of 114 µM.
Consider `CNCc1ccc(-c2cc3c4c(c[nH]c4c2)C(=O)NNC3=O)cc1`, for which the midpoint of cytotoxicity in experiment [3], the CC50, lay at 1240 µM. In other words, the millimolar range.
`CCCNCc1ccc(-c2cc3c4c(c[nH]c4c2)C(=O)NNC3=O)cc1` had a pIC50 in experiment [1] of 6.86. In addition, the CC50 was found to be 112 µM in experiment [2] and 5560 µM in experiment [3].
The matching figures for `CC(C)NCc1ccc(-c2cc3c4c(c[nH]c4c2)C(=O)NNC3=O)cc1`: 6.33, 105 µM and 1920 µM.
The like results for `CCCCNCc1ccc(-c2cc3c4c(c[nH]c4c2)C(=O)NNC3=O)cc1` were, in that order, 7.45, 68.8 µM and 237 µM.
`CNCc1ccc(-c2[nH]c3cc(F)cc4c3c2CCNC4=O)cc1` [RUCAPARIB]: the CC50 came out at 3 µM in experiment [2] and 19.5 µM in experiment [3].
